Test results as given in ChEMBL document CHEMBL1126618, “Epoxysuccinyl dipeptides as selective inhibitors of cathepsin B” (J Med Chem, 1993).

Experiments:
Rattus norvegicus = species: Rattus norvegicus; assay: Second order rate constant for inactivation of rat cathepsin B; conditions: in vitro
How it was run: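 Recombinant rat cathepsin B expressed in yeast, activated 15 min on ice in buffer containing 1 mM DTT. Continuous assay at pH 6.0: 50 mM phosphate, 200 mM NaCl, 5 mM EDTA, 10% v/v acetonitrile, 0.5 mM DTT. Substrate CbzPheArgMCA; fluorescence (ex 380, em 440 nm) followed until complete inactivation (typically 5–30 min) to obtain first-order kobs.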

[1] = ratio of cathepsin B/papain
How it was run: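 Both enzymes were run in a continuous CbzPheArgMCA fluorescence assay in 50 mM phosphate, 200 mM NaCl, 5 mM EDTA and 10% acetonitrile. Recombinant rat cathepsin B was run at pH 6.0 with 0.5 mM DTT. Papain was run at pH 6.5. In each case kobs was followed until complete inactivation.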

papain (Carica papaya) = papain (Carica papaya) (UniProt P00784); assay: Second order rate constant for inactivation of papain; conditions: in vitro

Row | SMILES | kinact/Ki (Rattus norvegicus) [M⁻¹ s⁻¹] | Ratio [1] | kinact/Ki (papain (Carica papaya)) [M⁻¹ s⁻¹]
1 | CCOC(=O)[C@H]1O[C@H]1C(=O)N[C@@H](CC(C)C)C(=O)N1CCC[C@H]1C(=O)O | 13800 | 18 | 760
2 | CC(C)CNC(=O)[C@H]1O[C@H]1C(=O)N[C@@H](CC(C)C)C(=O)N1CCC[C@H]1C(=O)O | 52000 | 93 | 558
3 | CC(C)C[C@H](NC(=O)[C@@H]1O[C@@H]1C(=O)O)C(=O)N1CCC[C@H]1C(=O)OCc1ccccc1 | 8700 | 0.05 | 176000
4 | CCOC(=O)[C@H]1O[C@H]1C(=O)N[C@@H](CC(C)C)C(=O)N1CCC[C@H]1C(=O)OCc1ccccc1 | 30 | 0.3 | 110
5 | CC(C)CNC(=O)[C@H]1O[C@H]1C(=O)N[C@@H](CC(C)C)C(=O)N1CCC[C@H]1C(=O)OCc1ccccc1 | 206 | 0.1 | 2070
6 | CC(C)C[C@H](NC(=O)[C@@H]1O[C@@H]1C(=O)O)C(=O)N1CCC[C@H]1C(=O)O | 2200 | 0.07 | 30000
